High-throughput results from PubChem BioAssay.
TRPC4 PAM: allosteric potentiators of mouse TRPC4 channel | Q9QUQ5 | HEK293 TRPC4beta/mu-opioid, DAMGO EC20, Fluo-4 Ca2+ flux; active compounds read high | B-score at 10 µM | 310,000 compounds, 0.42% hits | AID 2227;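 active = B-score of calcium response area above 5 SD of library B-scores, with initial fluorescence ratio within 5 SD of library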;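 also: B-score of integrated fluorescence ratio over time as area under calcium response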
TRPC4 act: opens the mouse TRPC4 cation channel; 310,000 compounds, 0.49% hits; HEK293 TRPC4beta/mu-opioid, Fluo4 calcium fluorescence; active compounds read high; AID 2237; Q9QUQ5; B-score at 10 µM;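 active = B-score above 5 SD of library B-scores, and initial fluorescence ratio not above library mean plus 5 SD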;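 also: positive B-score marks a calcium rise read as TRPC4 activation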
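Technique: kinetic Fluo4 calcium fluorescence; Test system: TRPC4beta and mu-opioid receptor HEK293 stable cells; Measure: B-scored integrated calcium fluorescence ratio; Benchmarks: low control buffer alone, high control maximal DAMGO; Schedule: 45 min room-temperature Fluo4 loading, 110 s read.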
TRPC4 block: inhibitors of mouse TRPC4 channel | Q9QUQ5 | B-score at 10 µM | AID 2247 | 300,000 compounds, 0.39% hits | HEK293 TRPC4beta/mu-opioid, DAMGO-evoked Fluo4 calcium flux; active compounds read low;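 active = B-score over 3 SD under the library average, no early fluorescence shift, positive overall ratio signal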
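material = TRPC4beta/mu-opioid receptor HEK293 cell line | probe or stimulus = sequential submaximal and maximal DAMGO stimulation | compound dosing = one concentration per compound | measured by = Fluo4 Ca2+ flux fluorescence | evaluation = integrated fluorescence ratio relative to baseline, converted to per-well B score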
TRPC6 inhibitor: mouse TRPC6 channel inhibition; B-score at 10 µM; 310,000 compounds, 1.1% hits; HEK293-TRPC6, membrane potential dye, ACh-evoked depolarization; active compounds read low; Q61143;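 active = B-score under library mean minus 3 SD, initial fluorescence not abnormally high, positive integrated signal ratio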;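 also: B-score derived from integrated fluorescence ratio over the kinetic read; more negative B-score means stronger inhibition of depolarization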
Target sequence (Q61143 whole entry, looked up): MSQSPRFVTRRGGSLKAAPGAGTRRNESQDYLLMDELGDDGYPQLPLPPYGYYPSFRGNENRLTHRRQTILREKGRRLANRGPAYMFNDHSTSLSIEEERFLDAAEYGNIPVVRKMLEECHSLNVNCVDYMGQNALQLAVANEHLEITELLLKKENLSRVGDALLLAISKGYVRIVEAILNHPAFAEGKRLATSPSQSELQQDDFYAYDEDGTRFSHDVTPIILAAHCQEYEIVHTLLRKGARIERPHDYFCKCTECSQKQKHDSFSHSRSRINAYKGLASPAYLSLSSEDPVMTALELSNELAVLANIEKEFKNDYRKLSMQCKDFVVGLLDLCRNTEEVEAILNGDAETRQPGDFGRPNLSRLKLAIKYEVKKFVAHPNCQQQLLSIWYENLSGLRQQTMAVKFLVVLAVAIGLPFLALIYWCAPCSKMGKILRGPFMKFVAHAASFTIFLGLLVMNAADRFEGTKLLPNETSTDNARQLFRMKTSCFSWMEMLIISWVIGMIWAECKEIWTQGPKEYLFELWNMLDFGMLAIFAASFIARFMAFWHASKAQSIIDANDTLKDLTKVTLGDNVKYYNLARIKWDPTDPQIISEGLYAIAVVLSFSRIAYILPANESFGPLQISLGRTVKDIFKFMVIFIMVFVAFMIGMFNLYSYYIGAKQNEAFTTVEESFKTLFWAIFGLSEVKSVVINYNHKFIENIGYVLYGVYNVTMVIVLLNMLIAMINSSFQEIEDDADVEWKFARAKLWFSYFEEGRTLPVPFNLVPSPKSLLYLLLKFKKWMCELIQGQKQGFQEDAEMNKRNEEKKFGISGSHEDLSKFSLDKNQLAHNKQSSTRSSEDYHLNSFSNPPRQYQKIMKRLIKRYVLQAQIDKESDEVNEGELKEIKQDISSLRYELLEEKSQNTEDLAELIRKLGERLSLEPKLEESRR
TRPC6 activator: activates the mouse TRPC6 cation channel; Q61143; 310,000 compounds, 0.13% hits; B-score at 10 µM; HEK293-TRPC6 membrane potential dye fluorescence; active compounds read high; AID 2550;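 active = B-score of the integrated fluorescence ratio above library mean plus 3 SD, and starting fluorescence ratio within library mean plus 5 SD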;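 also: higher score means more depolarization so channel activation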
Starred values were filed as active, the others as inactive; i = inactive. This is a sample that favours compounds with a hit; in the whole collection about 2.3% have one here.

SMILES	TRPC4 PAM	TRPC4 act	TRPC4 block	TRPC6 inhibitor	TRPC6 activator
O=C(Nc1ccc2c(c1)OCO2)c1cnn2cccnc12	50*	i	i	i	i
NC1=NC2=C(CCCC2)C2(CCCCC2)S1	i	i	-6*	i	i
Cc1nc2ccccc2n1CC(O)COc1ccccc1Cl (stereo unspecified)	i	i	-7*	i	i
O=Cc1coc2c(ccc3ccccc32)c1=O	i	i	-5*	i	i
CC(C(=O)Nc1cccc([N+](=O)[O-])c1)N1C(=O)NC2(CCCC2)C1=O (stereo unspecified)	i	i	i	i	i
Cc1ccccc1/C=N/Nc1nc2ccccc2[nH]1	i	i	i	i	i
CCOC(=O)C1CCN(CC(O)COc2ccc(C(C)(C)C)cc2)CC1 (stereo unspecified)	i	i	-6*	i	i
Cc1cc(C[n+]2ncsc2N)c2ncccc2c1	i	i	i	i	i
O=C(CCN1CCN(Cc2ccccc2)CC1)Nc1ccc(OCc2ccccc2)cc1	15*	i	i	i	i
CCOc1cccc2sc(N(CCCN(C)C)C(=O)c3ccc(S(=O)(=O)N4CCc5ccccc5C4)cc3)nc12	i	i	i	i	i
NCCNC(=O)c1c(O)c2cccc3c2n(c1=O)CCC3	i	104*	i	i	i
O=C(c1ccccc1F)N1CCN(c2ccc([N+](=O)[O-])c3cccnc23)CC1	29*	i	i	i	i
CCN(CC)c1ccc(NC(=O)c2ccc3c(c2)OCO3)c(C)c1	i	i	i	i	i
Clc1ccc(N=C2SCC3CCCCN23)cc1 (stereo unspecified)	23*	i	i	i	i
COc1ccc(NC(=S)N2CCc3ccccc32)cc1OC	i	i	i	i	i
CCCN1CCN(CC(=O)Nc2nnc(CC)s2)CC1	i	i	i	i	i
COc1ccccc1C(CCNCc1ccc(N(C)C)cc1)c1ccc(OC(C)C)cc1 (stereo unspecified)	i	47*	i	i	i
CCN(CC)CCn1c(=N)n(CCO)c2ccccc21	i	i	i	i	i
N#CCCN(C(=O)COC(=O)Cc1ccc(Br)cc1)c1ccccc1	i	i	i	i	i
Cc1ccc(N(CC(=O)N2CCN(c3ccccc3F)CC2)S(=O)(=O)c2c(C)noc2C)cc1	i	i	i	i	i
CC(C)c1ccc(NC(=O)Cc2c(C(=O)O)n(C)c3ccccc23)cc1	i	i	i	i	i
Cc1ccc(NC(=O)c2ccc(NS(=O)(=O)/C=C/c3ccccc3)cc2)nc1	i	i	i	i	i
Cc1nc2scc(-c3ccccc3)c2c(=O)n1N=C1C=CC(=O)C=C1	i	i	-6*	i	i
CC(C)NC(=O)c1cc2ccccc2o1	i	i	i	i	i
COc1ccc(CNCc2cc(C)c(OC)cc2C)c(OC)c1	i	i	-5*	i	i
SMILES	TRPC4 PAM	TRPC4 act	TRPC4 block	TRPC6 inhibitor	TRPC6 activator
CCC(=O)N1CCc2cc(S(=O)(=O)CCC(=O)N(C)c3ccc(OC)cc3)ccc21	i	i	i	i	i
COc1ccc(CNC(=S)Nc2ccccc2)cc1	i	i	i	i	i
Cc1cc(Nc2ccc(Cl)cc2)nc(NCc2ccccc2)n1	i	i	i	i	i
O=C(N/N=C\c1ccccn1)C1COc2cc3ccccc3cc2O1 (stereo unspecified)	i	53*	i	i	i
CN(C)CCNC(=O)c1cc2sc3ccccc3c2s1	10*	i	i	i	i
Cc1ccc(CNc2ccc3c(c2)ncn3C(C)C)cc1	i	45*	i	i	i
COc1cc(C2c3c(-c4ccccc4)n[nH]c3C(=O)N2c2ccccc2)ccc1O (stereo unspecified)	14*	i	i	i	i
CC[C@@H](C)[C@H](CNC)NC[C@@H](Cc1cccc2ccccc12)NCCc1cccc(C(F)(F)F)c1	i	97*	i	i	i
COc1ccc(N2CCN(C(=O)c3ccc(F)cc3)CC2)c([N+](=O)[O-])c1	i	i	i	i	i
O=C(NC1CCCC1)c1cc2ccccc2o1	20*	i	i	i	i
CC(C)C1CC(CCNCc2ccc3c(c2)OCO3)(c2ccccc2)CCO1 (stereo unspecified)	i	122*	i	i	i
N#CC1=C(N)SC(C(=O)c2ccccc2)C1c1cccs1 (stereo unspecified)	i	i	i	i	i
COc1ccc(CC(=O)Nc2ccccc2Oc2ccccc2)cc1	i	i	-6*	i	i
CCCOc1ccc(N2C(=O)CC(NCC(=O)OCC)C2=O)cc1 (stereo unspecified)	i	i	i	i	i
C/C(=N\Nc1ccc(C(=O)O)cc1)c1ccc2c(c1)Nc1ccccc1S2	i	i	-6*	i	i
COc1ccc(C(=O)N2CCCCCC2)cc1S(=O)(=O)N1CCOCC1	i	i	i	i	i
COc1cc(OC)c(CN2CCC(Cc3ccccc3)CC2)cc1Br	i	108*	i	i	i
CC1CC(C)CN(CCCNC(=O)CCC(=O)N2CCOc3ccccc32)C1 (stereo unspecified)	i	73*	i	i	i
C/C(=N\Nc1nc2ccccc2[nH]1)c1ccc(Cl)s1	i	i	i	i	i
CCOCCOc1nc(C)cc(C)c1S(=O)(=O)c1ccccc1C	i	i	i	i	i
COc1ccc(-n2nc(C(=O)NCC(=O)NCCCN3CC(C)CC(C)C3)c3ccccc3c2=O)cc1Cl (stereo unspecified)	i	128*	i	i	i
Cc1ccc(C(C)C)cc1OCCCCN1CCCC1	26*	i	i	i	i
COc1cc(C(C)=O)ccc1OCC(=O)N(CCC1=CCCCC1)c1c(N)n(Cc2ccccc2)c(=O)[nH]c1=O	i	i	i	i	i
COC(=O)C1CCN(C(=O)COC(=O)C2CCN(S(=O)(=O)c3ccc(C)c(C)c3)CC2)CC1	i	i	i	i	i
